Activity calls are given as the source filed them. The calls are words filed in the database; no cut-off is given here.
Columns and labels:
Xenopus laevis [1] = experiment: Anesthetic effect on Xenopus laevis tadpole assessed as loss of swimming reflex at 30 uM; type: functional, organism-based
Xenopus laevis [2] = experiment: Anesthetic effect on Xenopus laevis tadpole assessed as loss of righting reflex; type: functional, organism-based
Outline: (§1)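 Xenopus tadpoles were exposed to steroid at five or more concentrations, with 10 or more animals per concentration. Loss of righting or swimming reflex was scored. EC50 and Hill coefficient were fitted from the dose–response curves; mean ± SEM.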

Xenopus laevis [3] = experiment: Anesthetic effect on Xenopus laevis tadpole assessed as loss of swimming reflex at 10 uM; type: functional, organism-based
Xenopus laevis [4] = experiment: Anesthetic effect on Xenopus laevis tadpole assessed as loss of swimming reflex; type: functional, organism-based; outline: as §1
Xenopus laevis [5] = experiment: Anesthetic effect on Xenopus laevis tadpole assessed as loss of swimming reflex at 3 uM; type: functional, organism-based
Oocyte [6] = experiment: Activity at rat GABA-A receptor alpha1beta2gamma2L expressed in Xenopus oocytes assessed as potentiation of GABA-induced chloride current at 1 uM by electrophysiological Method relative to control; type: cell-based
Outline: (§2)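 Oocytes expressing rat α1β2γ2L GABA-A receptors were recorded whole-cell. Compound at 0.1, 1 or 10 µM was co-applied with 2 µM GABA. Response is the current ratio with/without compound. At least four different oocytes per concentration; mean ± SEM.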

Oocyte [7] = experiment: Activity at rat GABA-A receptor alpha1beta2gamma2L expressed in Xenopus oocytes assessed as increase in chloride current at 10 uM by electrophysiological Method relative to GABA; type: cell-based
Outline: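 Direct gating measured without GABA. Current evoked by 10 µM steroid applied alone to oocytes expressing rat α1β2γ2L GABA-A receptors, expressed as a ratio to the current evoked by 2 µM GABA. Whole-cell recording. At least four oocytes per compound; mean ± SEM.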

Oocyte [8] = experiment: Activity at rat GABA-A receptor alpha1beta2gamma2L expressed in Xenopus oocytes assessed as potentiation of GABA-induced chloride current at 10 uM by electrophysiological Method relative to control; type: cell-based; outline: as §2
Oocyte [9] = experiment: Activity at rat GABA-A receptor alpha1beta2gamma2L expressed in Xenopus oocytes assessed as potentiation of GABA-induced chloride current at 0.1 uM by electrophysiological Method relative to control; type: cell-based; outline: as §2
Mus musculus [10] = experiment: Anesthetic effect in mouse assessed as duration of loss of righting reflex at 8 mg/kg, iv; type: functional
Mus musculus [11] = experiment: Anesthetic effect in mouse assessed as duration of loss of righting reflex at 16 mg/kg, iv; type: functional
Mus musculus [12] = experiment: Anesthetic effect in mouse assessed as time taken for recovery of righting effect and walking at 16 mg/kg, iv; type: functional
Mus musculus [13] = experiment: Anesthetic effect in mouse assessed as loss of righting reflex at 8 mg/kg, iv; type: functional, organism-based; design: dose 8 mg/kg
Mus musculus [14] = experiment: Anesthetic effect in mouse assessed as immediate loss of righting reflex at 16 mg/kg, iv; type: functional, organism-based; design: dose 16 mg/kg

Row | Structure (SMILES) | Activity (Xenopus laevis [1]) | EC50 (Xenopus laevis [2]) [µM] | Activity (Xenopus laevis [3]) | EC50 (Xenopus laevis [4]) [µM] | Activity (Xenopus laevis [5]) | fold change (FC) (Oocyte [6]) | fold change (FC) (Oocyte [7]) | fold change (FC) (Oocyte [8]) | fold change (FC) (Oocyte [9]) | Time (Mus musculus [10]) [min] | Time (Mus musculus [11]) [min] | Time (Mus musculus [12]) [min] | Activity (Mus musculus [13]) | Activity (Mus musculus [14])
1 | C[C@]12CC[C@@H](O)C[C@@H]1CC[C@@H]1[C@@H]2C(=O)C[C@]2(C)/C(=C/C#N)CC[C@@H]12 | inactive | 9.15 | Active | 17.3 |  |  |  |  |  |  |  |  |  | 
2 | C[C@]12CC[C@@H](O)C[C@@H]1CC[C@H]1[C@@H]3CC[C@H](C=O)[C@@]3(C)CC(=O)[C@@H]12 |  | 3.98 | inactive |  | Active |  |  |  |  |  |  |  |  | 
3 | C[C@]12CC[C@@H](O)C[C@@H]1CC[C@H]1[C@@H]3CC[C@H](CC#N)[C@@]3(C)CC(=O)[C@@H]12 |  | 3.58 | inactive |  | Active | 1.13 | 0.01 | 4.67 | 0.91 |  |  |  |  | 
4 | C/C(C#N)=C1\CC[C@H]2[C@@H]3CC[C@H]4C[C@H](O)CC[C@]4(C)[C@H]3C(=O)C[C@]12C |  | 2.71 | inactive | 5.48 | Active | 1.52 | 0.04 | 5.02 | 0.9 |  |  |  |  | 
5 | C[C@]12CC[C@@H](O)C[C@@H]1CC[C@@H]1[C@@H]2C(=O)C[C@]2(C)/C(=C\C#N)CC[C@@H]12 |  |  | inactive | 5.48 | Active |  |  |  |  | 1.5 | 4 |  |  | 
6 | C[C@]12CC[C@@H](O)C[C@@H]1CC[C@@H]1[C@@H]2C(=O)C[C@]2(C)C(C=O)=CC[C@@H]12 |  | 3.22 | inactive |  | Active |  |  |  |  |  |  |  |  | 
7 | C/C(C#N)=C1/CC[C@H]2[C@@H]3CC[C@H]4C[C@H](O)CC[C@]4(C)[C@H]3C(=O)C[C@]12C |  | 2.09 | inactive | 10 | Active | 0.86 | 0.05 | 1.53 | 0.9 |  |  |  |  | 
8 | CC(=O)[C@H]1CC[C@H]2[C@@H]3CC[C@H]4C[C@H](O)CC[C@]4(C)[C@H]3C(=O)C[C@]12C [ALFAXALONE] |  |  |  |  |  |  |  |  |  |  | 4 | 1 | inactive | Active
